From paper PMC8721857 (Oncology Letters, 2021)

Key:
A2780cis cells = assay: Colony formation assay, A2780cis; format: cell-based
Outline: (§1)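 A2780 (1×10^3) or A2780cis (2×10^3) cells were seeded per 3.5-cm dish and grown 24 h. They were exposed 72 h to test compound or cisplatin at 1X or 2X IC50, then PBS-washed. Fresh medium followed for 5 days at 37°C. Staining was 0.5% crystal violet in 25% methanol, 10 min RT. Clusters of ≥50 cells were counted by microscope. Colonies expressed as % of control.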

A2780 cells = assay: Colony formation assay, A2780; format: cell-based
Outline: as §1

[1] = IC50 and 2X IC50 concentrations, 72 h treatment, vs control

N.N.[Cl][Pt][Cl] [cisplatin]
colony formation (A2780cis cells; [1]): almost completely inhibited | cells per colony after treatment (unable to divide) (A2780cis cells; colony formation assay): 3–5 cells/colony | colony formation (A2780 cells; [1]): almost completely inhibited | cells per colony after treatment (unable to divide) (A2780 cells; colony formation assay): 3–5 cells/colony
